High-throughput results (PubChem BioAssay)
Hits are enriched below; roughly 2.9% of the tested compounds scored in any of these assays.
FGF22 binding-1 = FGF22 (human) thermal shift binding; activity (Tm shift, normalised), % at 9.99 µM; 340,000 compounds, 1.5% hits; recombinant FGF22 thermal shift, SYPRO orange fluorescence; percent of sucrose octasulfate shift, DMSO zero; Q9HCT0;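 active = mean Tm shift, scaled 0 neutral to 100 positive control, at about 1.3% or above, every replicate too, limit read from the data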
Target sequence (Q9HCT0 whole entry, looked up): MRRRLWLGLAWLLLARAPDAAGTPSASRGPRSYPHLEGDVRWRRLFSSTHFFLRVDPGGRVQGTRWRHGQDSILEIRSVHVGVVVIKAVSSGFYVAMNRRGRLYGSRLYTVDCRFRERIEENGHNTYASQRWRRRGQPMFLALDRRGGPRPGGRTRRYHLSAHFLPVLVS
Vif inh = inhibitors of HIV Vif; HEK293T cells, Vif self-association by quenched fluorescence, imaging, 24 h; inhibition, % at 7.49 µM; 340,000 compounds, 0.35% hits; AID 602346; in the data active = inhibition above about 50%, passing the limit was not always enough
Ecoli rRNA inh = inhibitors of bacterial rRNA selective over humanized ribosomes | E. coli WT GFP vs humanized-ribosome RFP mutants, fluorescence, 24 h; stronger effect = lower value; DMSO median 0, no signal -100 | GFP signal change (wild-type ribosome), % (no concentration beside the values) | 350,000 compounds, 1.6% hits;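 active = significant combined selectivity score with lowered wild-type GFP, culture density cut under 30%, mutant RFP and density less affected; inactive = any of these conditions unmet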
PglD DTNB = inhibitors of Campylobacter jejuni PglD acetyltransferase | purified PglD enzyme, DTNB colorimetric CoA detection | inhibition, % at 12.5 µM | 360,000 compounds, 0.098% hits; in the data active = inhibition above about 16%, passing the limit was not always enough
Cneo AK release = causes C. neoformans cell lysis | adenylate kinase release luminescence, 4 h; normalised: neutral wells 0, clomiphene wells 100 | lysis activity, % at 15 µM | 360,000 compounds, 0.2% hits | AID 651654;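 active = mean lysis activity across replicates of at least 80%, whatever share of replicates individually reach that level; inactive = mean lysis activity below 80%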
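Assay system: Cryptococcus neoformans yeast cells / Dosing: single-point compound dose / Timing: 4 h at 37 °C static, read 1 h later / Measured by: luminescence of released adenylate kinase using an AK detection reagent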
PGC1a acetyl inh = modulators of PGC1a acetylation. 350,000 compounds, 0.17% hits. AID 651687. U2OS PGC1a acetylation, AlphaScreen anti-acetyl-lysine; with virally co-expressed GCN5 acetyltransferase. inhibition, % at 15.6 µM;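 active = every replicate shows inhibition of at least 40%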
FGF22 binding-2 = binds human FGF22 shifting its melting temperature. shares compounds with FGF22 binding-1. recombinant FGF22 thermal shift, SYPRO orange fluorescence. thermal shift activity, °C (ΔTm) at 38 µM. 1,000 compounds, 2% hits. AID 720646;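 active = fitted rise in melting shift crosses a set limit at or below the top valid dose tested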
TSA no protein = shows thermal shift signal without protein, FGF22 counter-screen; shares compounds with FGF22 binding-1; compound-only SYPRO orange thermal shift counter-screen, no protein; AC50, µM (titrated, usually from 38 µM); 1,000 compounds, 2% hits;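 active = rising signal whose fitted curve reaches the 0.54 level within the top valid dose, showing a melting point, actives reach about 13 µM in these data; inactive = the rest, including activity in the opposite direction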; note: value is where the raw curve crosses a fixed level and not half-maximal
A number is an active result; . = inactive; ? = inconclusive; / = no result given.

SMILES | FGF22 binding-1 | Vif inh | Ecoli rRNA inh | PglD DTNB | Cneo AK release | PGC1a acetyl inh | FGF22 binding-2 | TSA no protein
Cn1[nH]c(C(F)(F)F)c(C=Nc2ccc(Cl)cc2)c1=O | . | . | . | . | . | / | / | /
CO[C@H]1CN(C)C(=O)c2cc(NS(=O)(=O)c3ccc(C)cc3)ccc2OC[C@@H](C)N(C(=O)NC(C)C)C[C@@H]1C | 1.2 | / | . | . | 97 | . | . | .
COCCNC(=O)C[C@H]1C[C@H]2c3cc(N(C)C)ccc3O[C@H]2[C@@H](CO)O1 | . | / | . | . | . | . | / | /
O=C(Cn1cc(C(=O)C(F)(F)F)c2ccccc21)Nc1ccccc1F | . | . | . | . | . | . | / | /
CCCCNC(=O)C1c2cc(OC)c(OC)cc2C(=O)N(C)C1c1cccs1 (stereo not given) | 3.6 | . | . | . | . | . | . | .
CCC(=O)Nc1ccc2c(c1)C(=O)N(C)C[C@H](OC)[C@@H](C)CN(C(=O)CC)[C@@H](C)CO2 | 1.5 | / | . | . | . | . | . | .
CCOC(=O)C1(C)CCCN(C(=O)c2ccccc2)C1 (stereo not given) | . | . | . | . | . | / | / | /
CN(C)C(=O)c1ccc(-c2ccc3c(c2)[C@@H]2[C@@H](CCN2Cc2cncnc2)[C@@H](CO)N3)cc1 | / | / | . | . | . | . | / | /
CCCC#Cc1ccc2c(c1)O[C@@H](CN(C)CC1CCOCC1)[C@H](C)CN([C@H](C)CO)S2(=O)=O | . | / | . | . | . | . | / | /
C/C=C/c1cnc2c(c1)C(=O)N([C@@H](C)CO)C[C@H](C)[C@@H](CN(C)C(=O)Nc1ccc(OC)cc1)O2 | . | / | . | . | . | . | / | /
CC1(C)CCC(=O)N2CC[C@H]3C[C@H](OC(=O)Nc4ccccc4)C[C@@H]1[C@H]32 | 2.1 | . | . | . | . | . | . | .
COc1cc(OC)cc(C(=O)Nc2ccc(S(=O)(=O)Nc3nc(C)cc(C)n3)cc2)c1 | 1.4 | . | . | / | / | . | . | .
O=C(Nc1ccc(-c2ccccc2)cc1)[C@H]1[C@H](CO)[C@H]2Cn3c(cccc3=O)[C@@H]1N2Cc1cccnc1 | . | / | . | . | . | / | / | /
CCOC(=O)N1CCc2c(sc(NC(=O)C3COc4ccccc4O3)c2C(N)=O)C1 (stereo not given) | 29 | . | . | . | . | / | . | .
O=C(N/N=C\c1c[nH]c2ccccc12)c1ccc(O)cc1 | 6.7 | . | . | . | . | . | / | .
CCS(=O)(=O)NCCNc1ccc([N+](=O)[O-])cc1 | 1.5 | . | . | . | . | . | . | .
Cn1cnc(S(=O)(=O)N2C[C@H](O)COC[C@@H]3O[C@@H](CC(=O)NCc4ccc(F)cc4)CC[C@H]32)c1 | 3.0 | / | . | . | . | . | . | .
O=c1ccc2ccccc2c2ccccc12 | . | . | . | / | / | / | / | /
O=C(Nc1ccccc1)c1ccc(S(=O)(=O)NCC2CCCO2)cc1 (stereo not given) | / | . | / | . | . | . | / | /
CN(C)CC(=O)Nc1ccc2c(c1)[C@@H]1C[C@H](CC(=O)N3CCc4ccccc4C3)O[C@@H](CO)[C@@H]1O2 | . | / | . | . | . | . | / | /
Cc1ccc(Cl)cc1NS(=O)(=O)c1ccc2c(c1)NC(=O)C(C)C(=O)N2 (stereo not given) | 1.9 | ? | . | . | . | / | . | .
O=C(C[C@@H]1CC[C@H]2[C@@H](COC[C@@H](O)CN2Cc2cc(F)ccc2F)O1)NCc1ccc(F)cc1 | 2.4 | / | . | . | . | . | . | .
C[C@H](CO)N1C[C@H](C)[C@@H](CN(C)C(=O)C2CC2)OCc2ccccc2-c2ccccc2C1=O | 11 | / | . | . | . | . | . | .
CCOC(=O)CC(=O)CSc1nc(CC)c(C)cc1C#N | . | . | . | . | . | . | / | /
Cc1noc(C)c1NC(=O)Nc1ccc2c(c1)C(=O)N(C)[C@@H]1CC[C@H](CC(=O)N(C)C)O[C@H]1CO2 | . | / | . | . | . | . | / | /
SMILES | FGF22 binding-1 | Vif inh | Ecoli rRNA inh | PglD DTNB | Cneo AK release | PGC1a acetyl inh | FGF22 binding-2 | TSA no protein
O=C(C[C@H]1CC[C@@H]2[C@H](COC[C@@H](O)CN2Cc2nccs2)O1)NCc1ccccc1F | 6.6 | / | . | . | . | . | . | .
O=C(COc1ccccc1)NCC(=O)NC1CCCCC1 | 1.9 | . | . | / | / | . | . | .
CCC(C)NC(=O)CO/N=C/c1ccccc1OC(F)F (stereo not given) | . | . | . | . | . | . | / | /
COc1ccc(S(=O)(=O)N(C)C[C@@H]2Oc3c(NS(=O)(=O)c4ccc(C)cc4)cccc3C(=O)N([C@H](C)CO)C[C@@H]2C)cc1 | 1.3 | / | . | . | . | . | . | .
C[C@@H]1CN([C@@H](C)CO)C(=O)c2cc(NC(=O)CCCN(C)C)ccc2O[C@H]1CN(C)Cc1ccc2c(c1)OCO2 | . | / | . | / | / | . | / | /
O=C(O)C1CCCN1C(=O)C12CC3CC(CC(C3)C1)C2 (stereo not given) | . | . | . | . | . | / | / | /
CCOC(=O)C1(C)CCCN(C(=O)c2cccc(C#N)c2)C1 (stereo not given) | 2.0 | . | . | . | . | / | . | .
Oc1ccc(-c2nnc(Nc3cccc(O)c3)c3ccccc23)cc1 | 1.9 | . | . | . | . | . | . | .
COc1ccc(S(=O)(=O)Nc2ccc3c(c2)CC(=O)N([C@H](C)CO)C[C@H](C)[C@@H](CN(C)C(=O)Nc2ccccc2)O3)cc1 | . | / | . | . | . | . | / | /
C[C@H]1CCCCO[C@@H](CN(C)Cc2ccc(C(=O)O)cc2)[C@@H](C)CN([C@@H](C)CO)C(=O)c2cc(NC(=O)CCC(F)(F)F)ccc2O1 | . | / | . | . | . | . | / | /
CCN1CCc2c(sc(NC(=O)c3ccc(S(=O)(=O)N(CC)c4ccccc4)cc3)c2C(N)=O)C1 | 28 | . | / | . | . | / | . | .
